Measurements: ChEMBL document CHEMBL1123152, “Synthesis, structure, and antitumor and antiviral activities of a series of 5-halouridine cyclic 3',5'-monophosphates” (1986)
Converted amounts (≈) assume the structure as drawn.

Columns and labels:
Assay type in all cases: functional
L1210 [1] = assay: Cytostatic activity against proliferation of L1210/0 cells (murine leukemia L1210 cells); settings: Mus musculus, read-out: ID50 (the source's name)
Method in brief: (§1)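 Tumor cell proliferation assay. L1210/0 is the parental murine leukemia line and Raji/0 the parental human lymphoblast line, with a deoxythymidine kinase deficient Raji subline. Value is the ID50, the dose that inhibits cell proliferation by 50%.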

L1210 [2] = assay: Cytostatic activity against proliferation of L1210/BdU cells (deoxythymidine kinase deficient L1210 cells); settings: Mus musculus, read-out: ID50 (the source's name)
Method in brief: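 Murine L1210 subline deficient in deoxythymidine kinase (L1210/BdU), selected for growth in 260 μg/mL 5-bromo-dU. Proliferation assay; value is the ID50, the dose that inhibits tumor cell proliferation by 50%.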

Raji [3] = assay: Cytostatic activity against proliferation of Raji/0 cells (human lymphoblast Raji cells); settings: read-out: ID50 (the source's name); method in brief: as §1
Raji [4] = assay: Cytostatic activity against proliferation of Raji/TK cells (deoxythymidine kinase deficient Raji cells); settings: Homo sapiens, read-out: ID50 (the source's name); method in brief: as §1
Human alphaherpesvirus 2 [5] = assay: Antiviral activity against Herpes Simplex Virus-2(196)
Method in brief: (§2)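 Primary rabbit kidney cell cultures infected with virus. Value is the minimum concentration that reduces virus-induced cytopathogenicity by 50%. Cytotoxicity was scored as a microscopically detectable alteration of normal cell morphology.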

Human alphaherpesvirus 2 [6] = assay: Antiviral activity against Herpes Simplex Virus-2(G); method in brief: as §2
Human alphaherpesvirus 2 [7] = assay: Antiviral activity against Herpes Simplex Virus-2(Lyons); method in brief: as §2
Human alphaherpesvirus 1 [8] = assay: Antiviral activity against Herpes Simplex Virus-1 (KOS); method in brief: as §2
Human alphaherpesvirus 1 [9] = assay: Antiviral activity against Herpes Simplex Virus-1 (McIntyre); method in brief: as §2
[10] = tested on: Vesicular stomatitis virus; assay: Antiviral activity against vesicular stomatitis virus; method in brief: as §2
Vaccinia virus = assay: Antiviral activity against vaccinia virus; settings: Orthopoxvirus vaccinia; method in brief: as §2
Human alphaherpesvirus 1 [11] = assay: Antiviral activity against Herpes Simplex Virus-1 (F); method in brief: as §2

Structure (SMILES): O=c1[nH]cc(I)c(=O)[nH]1
- IC50 (L1210 [1]): > 1000 µg/mL
- IC50 (L1210 [2]): > 1000 µg/mL
- IC50 (Raji [3]): > 1000 µg/mL
- IC50 (Raji [4]): 612 µg/mL (≈ 2570 µM)

Structure (SMILES): O=c1[nH]c(=O)n([C@@H]2O[C@H](COP(=O)(O)O)[C@@H](O)[C@H]2O)cc1I
- IC50 (L1210 [1]): 703 µg/mL (≈ 1560 µM)
- IC50 (L1210 [2]): > 1000 µg/mL
- IC50 (Raji [3]): > 1000 µg/mL
- IC50 (Raji [4]): > 1000 µg/mL

Structure (SMILES): Oc1ncc(Cl)c(O)n1
- IC50 (L1210 [1]): 455 µg/mL (≈ 3110 µM)
- IC50 (L1210 [2]): 660 µg/mL (≈ 4500 µM)
- IC50 (Raji [3]): > 1000 µg/mL
- IC50 (Raji [4]): > 1000 µg/mL

Structure (SMILES): O=c1[nH]c(=O)n([C@@H]2O[C@H](COP(=O)(O)O)[C@@H](O)[C@H]2O)cc1Br
- IC50 (L1210 [1]): 385 µg/mL (≈ 955 µM)
- IC50 (L1210 [2]): 376 µg/mL (≈ 933 µM)
- IC50 (Raji [3]): 48 µg/mL (≈ 119 µM)
- IC50 (Raji [4]): > 1000 µg/mL

Structure (SMILES): O=c1[nH]c(=O)n([C@@H]2O[C@H](CO)[C@@H](O)[C@@H]2O)cc1Br
- IC50 (L1210 [1]): 210 µg/mL (≈ 650 µM)
- IC50 (L1210 [2]): 335 µg/mL (≈ 1040 µM)
- IC50 (Raji [3]): 32 µg/mL (≈ 99 µM)
- IC50 (Raji [4]): 950 µg/mL (≈ 2940 µM)

Structure (SMILES): O=c1[nH]c(=O)n([C@@H]2O[C@@H]3COP(=O)(O)O[C@H]3[C@H]2O)cc1I
- IC50 (L1210 [1]): 315 µg/mL (≈ 729 µM)
- IC50 (L1210 [2]): 344 µg/mL (≈ 796 µM)
- IC50 (Raji [3]): 359 µg/mL (≈ 831 µM)
- IC50 (Raji [4]): 722 µg/mL (≈ 1670 µM)

Structure (SMILES): O=c1[nH]c(=O)n([C@@H]2O[C@@H]3COP(=O)(O)O[C@H]3[C@H]2O)cc1Cl
- MIC (Human alphaherpesvirus 2 [5]): > 400 µg/mL
- MIC (Human alphaherpesvirus 2 [6]): > 400 µg/mL
- MIC (Human alphaherpesvirus 2 [7]): > 400 µg/mL
- MIC (Human alphaherpesvirus 1 [8]): > 400 µg/mL
- MIC (Human alphaherpesvirus 1 [9]): > 400 µg/mL
- IC50 (L1210 [1]): > 1000 µg/mL
- IC50 (L1210 [2]): > 1000 µg/mL
- IC50 (Raji [3]): 278 µg/mL (≈ 816 µM)
- IC50 (Raji [4]): 369 µg/mL (≈ 1080 µM)
- MIC [10]: > 400 µg/mL
- MIC (Vaccinia virus): > 400 µg/mL
- MIC (Human alphaherpesvirus 1 [11]): > 400 µg/mL

Structure (SMILES): O=c1[nH]c(=O)n([C@@H]2O[C@@H]3COP(=O)(O)O[C@H]3[C@H]2O)cc1Br
- MIC (Human alphaherpesvirus 2 [5]): > 200 µg/mL
- MIC (Human alphaherpesvirus 2 [6]): > 200 µg/mL
- MIC (Human alphaherpesvirus 2 [7]): 150 µg/mL (≈ 390 µM)
- MIC (Human alphaherpesvirus 1 [8]): > 200 µg/mL
- MIC (Human alphaherpesvirus 1 [9]): 200 µg/mL (≈ 519 µM)
- IC50 (L1210 [1]): 315 µg/mL (≈ 818 µM)
- IC50 (L1210 [2]): 294 µg/mL (≈ 764 µM)
- IC50 (Raji [3]): 210 µg/mL (≈ 545 µM)
- IC50 (Raji [4]): 241 µg/mL (≈ 626 µM)
- MIC [10]: > 200 µg/mL
- MIC (Vaccinia virus): > 200 µg/mL
- MIC (Human alphaherpesvirus 1 [11]): > 200 µg/mL

Structure (SMILES): O=c1[nH]c(=O)n([C@@H]2O[C@@H]3COP(=O)(O)O[C@H]3[C@H]2O)cc1F
- MIC (Human alphaherpesvirus 2 [5]): > 100 µg/mL
- MIC (Human alphaherpesvirus 2 [6]): > 100 µg/mL
- MIC (Human alphaherpesvirus 2 [7]): > 100 µg/mL
- MIC (Human alphaherpesvirus 1 [8]): > 100 µg/mL
- MIC (Human alphaherpesvirus 1 [9]): > 100 µg/mL
- IC50 (L1210 [1]): 0.34 µg/mL (≈ 1.05 µM)
- IC50 (L1210 [2]): 0.332 µg/mL (≈ 1.02 µM)
- IC50 (Raji [3]): 0.416 µg/mL (≈ 1.28 µM)
- IC50 (Raji [4]): 1.64 µg/mL (≈ 5.06 µM)
- MIC [10]: 150 µg/mL (≈ 463 µM)
- MIC (Vaccinia virus): 20 µg/mL (≈ 61.7 µM)
- MIC (Human alphaherpesvirus 1 [11]): > 100 µg/mL

Structure (SMILES): O=c1[nH]c(=O)n(C2O[C@H](COP(=O)(O)O)[C@@H](O)[C@@H]2O)cc1F (stereo partly drawn)
- IC50 (L1210 [1]): 0.024 µg/mL (≈ 0.0701 µM)
- IC50 (L1210 [2]): 0.03 µg/mL (≈ 0.0877 µM)
- IC50 (Raji [3]): 0.029 µg/mL (≈ 0.0848 µM)
- IC50 (Raji [4]): 0.141 µg/mL (≈ 0.412 µM)

Structure (SMILES): O=c1[nH]c(=O)n(C2O[C@H](CO)[C@@H](O)[C@@H]2O)cc1I (stereo partly drawn)
- IC50 (L1210 [1]): > 1000 µg/mL
- IC50 (L1210 [2]): > 1000 µg/mL
- IC50 (Raji [3]): 639 µg/mL (≈ 1730 µM)
- IC50 (Raji [4]): 738 µg/mL (≈ 1990 µM)

Structure (SMILES): O=c1[nH]cc(Br)c(=O)[nH]1 [5-BROMOURACIL]
- IC50 (L1210 [1]): > 1000 µg/mL
- IC50 (L1210 [2]): > 1000 µg/mL
- IC50 (Raji [3]): > 1000 µg/mL
- IC50 (Raji [4]): > 1000 µg/mL

Structure (SMILES): O=c1[nH]c(=O)n([C@@H]2O[C@H](CO)[C@@H](O)[C@H]2O)cc1F [5-FLUOROURIDINE]
- IC50 (L1210 [1]): 0.013 µg/mL (≈ 0.0496 µM)
- IC50 (L1210 [2]): 0.019 µg/mL (≈ 0.0725 µM)
- IC50 (Raji [3]): 0.023 µg/mL (≈ 0.0877 µM)
- IC50 (Raji [4]): 0.085 µg/mL (≈ 0.324 µM)

Structure (SMILES): O=c1[nH]c(=O)n([C@H]2C[C@H](O)[C@@H](CO)O2)cc1/C=C/Br [BRIVUDINE]
- MIC (Human alphaherpesvirus 2 [5]): 100 µg/mL (≈ 300 µM)
- MIC (Human alphaherpesvirus 2 [6]): 1 µg/mL (≈ 3 µM)
- MIC (Human alphaherpesvirus 2 [7]): 1 µg/mL (≈ 3 µM)
- MIC (Human alphaherpesvirus 1 [8]): 0.02 µg/mL (≈ 0.06 µM)
- MIC (Human alphaherpesvirus 1 [9]): 0.02 µg/mL (≈ 0.06 µM)
- MIC [10]: > 400 µg/mL
- MIC (Vaccinia virus): 2 µg/mL (≈ 6 µM)
- MIC (Human alphaherpesvirus 1 [11]): 0.02 µg/mL (≈ 0.06 µM)

Structure (SMILES): O=c1[nH]cc(F)c(=O)[nH]1 [FLUOROURACIL]
- IC50 (L1210 [1]): 0.208 µg/mL (≈ 1.6 µM)
- IC50 (L1210 [2]): 0.286 µg/mL (≈ 2.2 µM)
- IC50 (Raji [3]): 1.35 µg/mL (≈ 10.4 µM)
- IC50 (Raji [4]): 3.37 µg/mL (≈ 25.9 µM)
